Tests used:
[1] = target: Fibroblast growth factor receptor 2 (Homo sapiens, UniProt P21802); assay: Inhibition of human recombinant cytoplasmic His-tagged FGFR2 (403 to 822 residues) expressed in baculovirus using Tyr-4 peptide after 1 hr by FRET-based Z'-Lyte assay
[2] = system: Tyrosine-protein kinase ABL1 (Homo sapiens), P00519 [F317L]; assay: Inhibition of human phosphorylated ABL1 F317L mutant (S229 to K512 residues) expressed in HEK293 cells assessed as residual activity at 1000 nM after 30 mins by Kinomescan method relative to control; format: cell-based
In short: (§1)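 Single-point screen at a fixed 1 µM, run within a 456-kinase DiscoveRx KINOMEscan panel. Each kinase's read-out is Percent Control, i.e. signal relative to a control without compound. Hits were scored by a Percent Control < 35 cut-off, and an S(35) selectivity score was calculated across the non-mutant kinases.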

[3] = system: ALK tyrosine kinase receptor (Homo sapiens), Q9UM73 [L1196M]; assay: Inhibition of wild-type human partial length ALK L1196M mutant (I1088 to E1409 residues) expressed in HEK293 cells assessed as residual activity at 1000 nM after 30 mins by Kinomescan method relative to control; format: cell-based
[4] = target: Tyrosine-protein kinase Blk (Homo sapiens) (UniProt P51451); assay: Inhibition of wild-type human partial length BLK (G211 to L503 residues) expressed in Escherichia coli BL21 assessed as residual activity at 1000 nM after 30 mins by Kinomescan method relative to control
[5] = target: Serine/threonine-protein kinase B-raf (Homo sapiens) (UniProt P15056); assay: Inhibition of wild-type human partial length BRAF (S429 to E741 residues) expressed in HEK293 cells assessed as residual activity at 1000 nM after 30 mins by Kinomescan method relative to control; format: cell-based
Sequence of Serine/threonine-protein kinase B-raf (Homo sapiens) (P15056 whole entry, the tested form may be a part): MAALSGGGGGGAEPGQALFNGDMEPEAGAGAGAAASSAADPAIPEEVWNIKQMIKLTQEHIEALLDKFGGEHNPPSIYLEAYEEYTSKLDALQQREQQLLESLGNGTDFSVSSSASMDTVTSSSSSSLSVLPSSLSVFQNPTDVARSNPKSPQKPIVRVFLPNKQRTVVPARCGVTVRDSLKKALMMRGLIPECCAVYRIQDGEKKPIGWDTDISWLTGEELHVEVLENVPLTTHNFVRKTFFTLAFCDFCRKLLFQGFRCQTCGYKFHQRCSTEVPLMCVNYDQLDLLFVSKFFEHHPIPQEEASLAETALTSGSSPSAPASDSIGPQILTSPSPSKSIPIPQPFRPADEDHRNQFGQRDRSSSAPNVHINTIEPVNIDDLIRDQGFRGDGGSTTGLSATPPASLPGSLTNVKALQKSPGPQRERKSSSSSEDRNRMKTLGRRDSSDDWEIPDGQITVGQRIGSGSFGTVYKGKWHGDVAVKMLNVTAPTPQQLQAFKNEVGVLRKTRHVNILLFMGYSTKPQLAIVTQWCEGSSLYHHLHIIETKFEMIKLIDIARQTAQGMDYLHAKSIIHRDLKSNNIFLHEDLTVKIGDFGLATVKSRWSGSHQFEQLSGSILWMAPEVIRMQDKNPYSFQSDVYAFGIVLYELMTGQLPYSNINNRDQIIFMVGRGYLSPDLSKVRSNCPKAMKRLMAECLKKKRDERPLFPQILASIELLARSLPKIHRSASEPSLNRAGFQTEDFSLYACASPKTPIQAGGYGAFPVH

[6] = target: Calcium/calmodulin-dependent protein kinase type II subunit beta (Homo sapiens) (UniProt Q13554); assay: Inhibition of wild-type human partial length CAMK2B (M1 to Q380 residues) expressed in Escherichia coli BL21 assessed as residual activity at 1000 nM after 30 mins by Kinomescan method relative to control
Sequence of Calcium/calmodulin-dependent protein kinase type II subunit beta (Homo sapiens) (Q13554 whole entry, the tested form may be a part): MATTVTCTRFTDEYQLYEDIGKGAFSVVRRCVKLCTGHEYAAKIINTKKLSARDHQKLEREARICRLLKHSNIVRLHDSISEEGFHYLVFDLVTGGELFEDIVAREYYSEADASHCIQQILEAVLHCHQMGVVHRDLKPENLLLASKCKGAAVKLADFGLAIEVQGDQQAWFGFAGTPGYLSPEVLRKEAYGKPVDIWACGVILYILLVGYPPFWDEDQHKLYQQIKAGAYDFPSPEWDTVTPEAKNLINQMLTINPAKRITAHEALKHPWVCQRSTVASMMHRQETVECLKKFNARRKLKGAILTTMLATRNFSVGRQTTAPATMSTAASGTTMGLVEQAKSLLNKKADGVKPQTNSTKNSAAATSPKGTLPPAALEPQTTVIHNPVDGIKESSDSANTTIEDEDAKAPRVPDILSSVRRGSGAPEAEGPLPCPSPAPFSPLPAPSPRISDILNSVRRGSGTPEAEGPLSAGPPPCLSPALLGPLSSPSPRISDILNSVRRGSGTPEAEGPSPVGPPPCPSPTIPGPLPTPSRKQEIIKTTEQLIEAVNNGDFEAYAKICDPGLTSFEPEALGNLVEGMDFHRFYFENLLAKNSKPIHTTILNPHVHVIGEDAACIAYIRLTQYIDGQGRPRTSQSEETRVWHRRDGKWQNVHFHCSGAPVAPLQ

[7] = target: Cyclin-dependent kinase 11B (Homo sapiens) (UniProt P21127); assay: Inhibition of wild-type human partial length CDC2L1 (P353 to G692 residues) expressed in Escherichia coli BL21 assessed as residual activity at 1000 nM after 30 mins by Kinomescan method relative to control
[8] = target: Cyclin-dependent kinase-like 1 (Homo sapiens) (UniProt Q00532); assay: Inhibition of wild-type human full length CDKL1 (M1 to I358 residues) expressed in HEK293 cells assessed as residual activity at 1000 nM after 30 mins by Kinomescan method relative to control; format: cell-based; in short: as §1
Sequence of Cyclin-dependent kinase-like 1 (Homo sapiens) (Q00532 whole entry, the tested form may be a part): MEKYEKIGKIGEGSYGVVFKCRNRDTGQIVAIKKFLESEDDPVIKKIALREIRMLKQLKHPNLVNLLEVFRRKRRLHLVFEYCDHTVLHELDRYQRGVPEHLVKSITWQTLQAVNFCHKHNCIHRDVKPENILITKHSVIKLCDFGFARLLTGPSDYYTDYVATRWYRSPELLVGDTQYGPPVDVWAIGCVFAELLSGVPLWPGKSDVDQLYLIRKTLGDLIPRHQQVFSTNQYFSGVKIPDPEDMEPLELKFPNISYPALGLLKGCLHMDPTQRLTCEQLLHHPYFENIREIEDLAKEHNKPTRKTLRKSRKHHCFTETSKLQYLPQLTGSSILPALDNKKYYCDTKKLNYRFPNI

[9] = target: Serine/threonine-protein kinase Chk1 (Homo sapiens) (UniProt O14757); assay: Inhibition of wild-type human partial length CHEK1 (M1 to G289 residues) expressed in Escherichia coli BL21 assessed as residual activity at 1000 nM after 30 mins by Kinomescan method relative to control
[10] = target: Death-associated protein kinase 3 (Homo sapiens) (UniProt O43293); assay: Inhibition of wild-type human partial length DAPK3 (M1 to A277 residues) expressed in Escherichia coli BL21 assessed as residual activity at 1000 nM after 30 mins by Kinomescan method relative to control
Sequence of Death-associated protein kinase 3 (Homo sapiens) (O43293 whole entry, looked up, the tested form may be a part): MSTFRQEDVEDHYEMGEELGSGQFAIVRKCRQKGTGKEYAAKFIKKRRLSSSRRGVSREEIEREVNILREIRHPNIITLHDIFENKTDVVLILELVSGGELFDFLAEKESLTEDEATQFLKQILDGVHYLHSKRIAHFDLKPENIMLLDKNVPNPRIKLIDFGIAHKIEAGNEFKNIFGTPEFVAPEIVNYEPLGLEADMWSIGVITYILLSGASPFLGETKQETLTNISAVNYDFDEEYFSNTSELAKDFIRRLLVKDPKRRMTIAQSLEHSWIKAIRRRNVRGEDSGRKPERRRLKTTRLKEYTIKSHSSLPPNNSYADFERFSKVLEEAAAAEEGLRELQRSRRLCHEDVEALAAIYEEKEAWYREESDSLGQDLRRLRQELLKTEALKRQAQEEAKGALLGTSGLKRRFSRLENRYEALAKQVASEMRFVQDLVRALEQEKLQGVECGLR

[11] = target: Dual specificity tyrosine-phosphorylation-regulated kinase 1A (Homo sapiens) (UniProt Q13627); assay: Inhibition of wild-type human partial length DYRK1A (H129 to S509 residues) expressed in HEK293 cells assessed as residual activity at 1000 nM after 30 mins by Kinomescan method relative to control; format: cell-based
[12] = target: Mitogen-activated protein kinase 1 (Homo sapiens) (UniProt P28482); assay: Inhibition of wild-type human full length ERK2 (M1 to S360 residues) expressed in Escherichia coli BL21 assessed as residual activity at 1000 nM after 30 mins by Kinomescan method relative to control
Sequence of Mitogen-activated protein kinase 1 (Homo sapiens) (P28482 whole entry, the tested form may be a part): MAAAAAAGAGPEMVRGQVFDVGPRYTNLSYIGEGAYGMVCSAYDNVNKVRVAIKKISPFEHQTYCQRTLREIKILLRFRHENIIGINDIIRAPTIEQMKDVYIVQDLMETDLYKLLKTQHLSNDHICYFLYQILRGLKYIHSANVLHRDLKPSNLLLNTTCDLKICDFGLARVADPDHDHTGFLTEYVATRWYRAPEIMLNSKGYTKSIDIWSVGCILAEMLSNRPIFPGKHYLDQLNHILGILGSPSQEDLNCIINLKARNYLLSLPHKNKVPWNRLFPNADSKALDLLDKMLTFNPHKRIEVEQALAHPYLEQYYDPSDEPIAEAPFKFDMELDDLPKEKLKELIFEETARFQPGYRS
In short: (§2)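 Single-concentration screen at 1 µM across a 456-kinase KINOMEscan panel. The read-out is Percent Control for each kinase.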

[13] = system: Receptor-type tyrosine-protein kinase FLT3 (Homo sapiens), P36888 [N841I]; assay: Inhibition of human partial length FLT3 N841I mutant (V592 to Y969 residues) expressed in Escherichia coli BL21 assessed as residual activity at 1000 nM after 30 mins by Kinomescan method relative to control
In short: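 KINOMEscan binding panel of 456 kinases, with the test compound at a single concentration of 1 µM. Read-out is Percent Control.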

[14] = target: Serine/threonine-protein kinase 38 (Homo sapiens) (UniProt Q15208); assay: Inhibition of wild-type human partial length NDR1 (N33 to E449 residues) expressed in HEK293 cells assessed as residual activity at 1000 nM after 30 mins by Kinomescan method relative to control; format: cell-based
Sequence of Serine/threonine-protein kinase 38 (Homo sapiens) (Q15208 2-465 limits assumed): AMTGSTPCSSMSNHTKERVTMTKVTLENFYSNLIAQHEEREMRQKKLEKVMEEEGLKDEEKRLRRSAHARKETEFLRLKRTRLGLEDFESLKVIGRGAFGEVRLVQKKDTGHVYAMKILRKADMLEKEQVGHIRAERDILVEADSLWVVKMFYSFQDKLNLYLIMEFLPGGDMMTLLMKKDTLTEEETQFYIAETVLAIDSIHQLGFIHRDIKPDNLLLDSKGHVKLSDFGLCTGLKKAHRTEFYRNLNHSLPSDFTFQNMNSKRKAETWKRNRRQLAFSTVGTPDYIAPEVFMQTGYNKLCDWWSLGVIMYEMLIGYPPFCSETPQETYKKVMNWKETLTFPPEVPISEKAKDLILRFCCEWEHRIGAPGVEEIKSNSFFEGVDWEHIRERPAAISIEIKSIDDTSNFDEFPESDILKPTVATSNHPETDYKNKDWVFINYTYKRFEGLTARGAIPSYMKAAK

[15] = target: Serine/threonine-protein kinase Nek9 (Homo sapiens) (UniProt Q8TD19); assay: Inhibition of wild-type human partial length NEK9 (P32 to R328 residues) expressed in Escherichia coli BL21 assessed as residual activity at 1000 nM after 30 mins by Kinomescan method relative to control
[16] = target: Cyclin-dependent kinase 15 (Homo sapiens) (UniProt Q96Q40); assay: Inhibition of wild-type human full length PFTAIRE2 (M1 to W384 residues) expressed in Escherichia coli BL21 assessed as residual activity at 1000 nM after 30 mins by Kinomescan method relative to control; in short: as §2
[17] = target: cAMP-dependent protein kinase catalytic subunit beta (Homo sapiens) (UniProt P22694); assay: Inhibition of wild-type human full length PKAC-beta (M1 to F351 residues) expressed in Escherichia coli BL21 assessed as residual activity at 1000 nM after 30 mins by Kinomescan method relative to control
In short: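 Single-concentration screen at 1 µM against a 456-kinase panel (KINOMEscan). Read-out is Percent Control for each kinase. Across the 403 non-mutant kinases, an S(35) selectivity score was derived as the fraction of kinases with Percent Control < 35.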

[18] = target: Protein kinase C epsilon type (Homo sapiens) (UniProt Q02156); assay: Inhibition of wild-type human partial length PRKCE (A378 to P737 residues) expressed in HEK293 cells assessed as residual activity at 1000 nM after 30 mins by Kinomescan method relative to control; format: cell-based
[19] = target: SNF-related serine/threonine-protein kinase (Homo sapiens) (UniProt Q9NRH2); assay: Inhibition of wild-type human partial length SNRK (M1 to E339 residues) expressed in HEK293 cells assessed as residual activity at 1000 nM after 30 mins by Kinomescan method relative to control; format: cell-based
Sequence of SNF-related serine/threonine-protein kinase (Homo sapiens) (Q9NRH2 whole entry, the tested form may be a part): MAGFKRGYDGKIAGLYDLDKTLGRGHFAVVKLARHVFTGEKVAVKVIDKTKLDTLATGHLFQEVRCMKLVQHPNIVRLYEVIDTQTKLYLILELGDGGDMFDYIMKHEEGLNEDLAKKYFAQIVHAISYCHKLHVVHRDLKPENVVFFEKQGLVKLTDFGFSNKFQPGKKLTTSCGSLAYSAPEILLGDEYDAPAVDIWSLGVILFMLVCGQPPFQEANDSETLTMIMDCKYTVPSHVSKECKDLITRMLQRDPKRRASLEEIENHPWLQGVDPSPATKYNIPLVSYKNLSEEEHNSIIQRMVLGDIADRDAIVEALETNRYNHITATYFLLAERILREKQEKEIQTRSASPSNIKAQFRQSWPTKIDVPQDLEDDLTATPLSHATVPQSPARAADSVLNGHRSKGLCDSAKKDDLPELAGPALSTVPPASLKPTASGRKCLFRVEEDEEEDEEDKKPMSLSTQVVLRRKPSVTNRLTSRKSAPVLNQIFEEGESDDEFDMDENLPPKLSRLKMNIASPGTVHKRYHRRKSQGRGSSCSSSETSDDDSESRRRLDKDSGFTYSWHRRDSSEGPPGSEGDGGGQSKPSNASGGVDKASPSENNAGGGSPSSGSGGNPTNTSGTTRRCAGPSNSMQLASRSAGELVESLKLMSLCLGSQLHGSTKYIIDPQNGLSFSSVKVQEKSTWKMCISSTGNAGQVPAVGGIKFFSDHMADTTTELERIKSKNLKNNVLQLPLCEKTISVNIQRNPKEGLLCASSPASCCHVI

[20] = target: SRSF protein kinase 1 (Homo sapiens) (UniProt Q96SB4); assay: Inhibition of wild-type human full length SRPK1 (M1 to S655 residues) expressed in Escherichia coli BL21 assessed as residual activity at 1000 nM after 30 mins by Kinomescan method relative to control
Sequence of SRSF protein kinase 1 (Homo sapiens) (Q96SB4 whole entry, the tested form may be a part): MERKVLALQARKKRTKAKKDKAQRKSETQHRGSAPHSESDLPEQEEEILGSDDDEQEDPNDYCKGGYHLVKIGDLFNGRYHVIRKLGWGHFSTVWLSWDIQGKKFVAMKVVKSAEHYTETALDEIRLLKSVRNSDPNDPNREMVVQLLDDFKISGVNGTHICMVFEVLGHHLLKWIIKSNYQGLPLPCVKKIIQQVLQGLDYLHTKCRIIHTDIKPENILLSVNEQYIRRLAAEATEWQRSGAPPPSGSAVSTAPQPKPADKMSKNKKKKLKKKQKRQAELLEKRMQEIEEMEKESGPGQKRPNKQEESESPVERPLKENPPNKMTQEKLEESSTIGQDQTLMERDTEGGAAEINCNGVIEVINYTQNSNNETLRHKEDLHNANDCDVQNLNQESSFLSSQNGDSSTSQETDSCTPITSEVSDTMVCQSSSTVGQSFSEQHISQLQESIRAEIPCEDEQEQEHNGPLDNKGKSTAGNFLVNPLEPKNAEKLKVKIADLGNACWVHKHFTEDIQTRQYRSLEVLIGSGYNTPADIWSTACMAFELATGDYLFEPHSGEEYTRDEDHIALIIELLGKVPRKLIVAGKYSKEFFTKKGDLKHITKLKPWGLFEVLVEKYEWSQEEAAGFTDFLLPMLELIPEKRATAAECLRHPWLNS

[21] = target: TGF-beta receptor type-1 (Homo sapiens) (UniProt P36897); assay: Inhibition of wild-type human partial length TGFBR1 (D179 to M503 residues) expressed in Escherichia coli BL21 assessed as residual activity at 1000 nM after 30 mins by Kinomescan method relative to control
Sequence of TGF-beta receptor type-1 (Homo sapiens) (P36897 whole entry, the tested form may be a part): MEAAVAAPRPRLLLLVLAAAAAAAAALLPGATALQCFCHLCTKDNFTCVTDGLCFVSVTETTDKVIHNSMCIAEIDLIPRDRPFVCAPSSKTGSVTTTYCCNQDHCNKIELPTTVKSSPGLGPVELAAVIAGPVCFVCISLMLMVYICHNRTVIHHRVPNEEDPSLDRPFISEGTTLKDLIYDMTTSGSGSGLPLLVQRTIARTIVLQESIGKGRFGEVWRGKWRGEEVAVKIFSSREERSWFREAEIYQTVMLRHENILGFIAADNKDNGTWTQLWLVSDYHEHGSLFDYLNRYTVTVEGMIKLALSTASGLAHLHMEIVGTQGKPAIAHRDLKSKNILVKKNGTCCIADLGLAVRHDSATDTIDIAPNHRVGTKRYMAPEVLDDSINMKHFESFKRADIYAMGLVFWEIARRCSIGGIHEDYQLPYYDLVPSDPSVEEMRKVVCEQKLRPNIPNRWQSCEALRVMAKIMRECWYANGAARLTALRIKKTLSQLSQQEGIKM

Compound COc1cc(OC)c(Cl)c(N2Cc3cnc(Nc4ccc(F)cc4)nc3N(C3CCN(C(=O)/C=C/CN(C)C)CC3)C2=O)c1Cl has an IC50 [1] of 1.45 nM, an Activity [2] of 64% and an Activity [3] of 92%. The Activity [4] was 0.6%, the Activity [5] was 100% and the Activity [6] was 100%. It also gave an Activity [7] of 100%, an Activity [8] of 96% and an Activity [9] of 100%. It also gave an Activity [10] of 100%, an Activity [11] of 98% and an Activity [12] of 100%. For the same compound, the Activity [13] was 88%, the Activity [14] was 100% and the Activity [15] was 100%. It also gave an Activity [16] of 100%, an Activity [17] of 95% and an Activity [18] of 89%. It also gave an Activity [19] of 100%, an Activity [20] of 80% and an Activity [21] of 95%.
